Consider 1 molecule from ChEMBL document CHEMBL4350976, “Sequence modification of heptapeptide selected by phage display as homing device for HT-29 colon cancer cells to improve the anti-tumour activity of drug delivery systems” (Eur J Med Chem, 2019).

Where a SMILES comes first, the peptide text is derived from it. The star is where a group is joined. X1 = COc1cccc2c1C(=O)c1c(O)c3c(c(O)c1C2=O)C[C@@](O)(/C(C)=N/OCC(=O)*)C[C@@H]3O[C@H]1C[C@H](N)[C@H](O)[C@H](C)O1

Series [1] in a line: Drug uptake in cytoplasm of living human HT-29 cells at 50 uM after 90 mins by fluorescence based confocal microscopic analysis. Type of series: ADME, subcellular. The note with it: ht-29, 1.5 h. The method, boiled down: (§1)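 HT-29 cells were incubated with 50 µM compound in RPMI for 90 min. Imaging was by confocal microscopy, with Dau detected at 550–600 nm emission.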
Series [2] can be described thus: Drug uptake in human HT-29 cells assessed as increase in fluorescence intensity at 25 uM incubated for 3 hrs by flow cytometry. It counts as ADME, cell-based. The note with it: ht-29, 3 h.
Series [3] relates to HT-29. In words: Cytostatic activity against human HT-29 cells preincubated for 24 hrs under serum free condition followed by compound washout and further incubation for 48 hrs in presence of serum by MTT assay. It counts as functional, cell-based. An outline of the steps: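 HT-29 cells were exposed to the compound for 24 h, washed, and kept a further 48 h. Viability was read by MTT. Absorbances were normalized to untreated controls and fitted by nonlinear regression to dose-response curves to give IC50.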
On the technique in general: Tetrazolium assays rely on reduction of a dye to a coloured formazan, in cell work by metabolically active cells.

Series [4] in a line: Retention time of the compound using 0.1% TFA in water and 0.1% TFA in acetonitrile-water (80:20 v/v) as eluents by RP-HPLC analysis. Type of series: physicochemical. The method, boiled down: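 Analytical RP-HPLC. Eluent A was 0.1% TFA in water and eluent B was 0.1% TFA in acetonitrile-water (80:20, v/v). Gradient: 0% B held to 5 min, then to 90% B at 50 min. Flow 1 mL/min, detection at 220 nm. The column was a Phenomenex Aeris Peptide XB-C18 (250×4.6 mm, 3.6 μm) or a Nucleosil C18 (5 μm, 100 Å, 250×4.6 mm), depending on the conjugate series.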

A short description of series [5]: Drug uptake in nucleus of dead human HT-29 cells at 50 uM after 90 mins by fluorescence based confocal microscopic analysis. Type of series: ADME, subcellular. The note with it: ht-29, 1.5 h. The method, boiled down:
as §1

The nature of series [6]: Stability in serum free medium at 30 uM incubated for 3 hrs by LC/MS analysis. The method, boiled down:
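Conjugates (30 μM) were incubated at 37 °C in serum-free medium. Samples were taken at 0 and 3 h, quenched with acetic acid, lyophilised, desalted on C18 spin columns and analysed by LC-MS.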

Series [7] can be described thus: Aqueous solubility of compound in water. Type of series: physicochemical. The settings on record: buffer.
A short description of series [8]: Stability in 2.5% fetal bovine serum containing medium at 30 uM measured after 24 hrs by LC/MS analysis. Type of series: ADME, cell-free, Bos taurus. The note with it: cattle. The method, boiled down: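 Conjugates (30 μM) were incubated at 37 °C in medium containing 2.5% FBS. Samples were taken at 0, 3, 6 and 24 h, quenched with acetic acid, lyophilised, desalted on C18 spin columns and analysed by LC-MS. Cleavage products were identified by mass.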

With `COc1cccc2c1C(=O)c1c(O)c3c(c(O)c1C2=O)C[C@@](O)(/C(C)=N/OCC(=O)N[C@@H](CC(C)C)C(=O)N[C@@H](CCCNC(=N)N)C(=O)N[C@@H](CCCNC(=N)N)C(=O)N[C@@H](Cc1ccc(O)cc1)C(=O)N[C@H](C(=O)N[C@@H](Cc1cnc[nH]1)C(=O)N[C@@H](CC(C)C)C(=O)N[C@@H](CO)C(=O)N[C@@H](Cc1ccc(O)cc1)C(=O)N[C@@H](C)C(=O)N[C@H](C(N)=O)[C@@H](C)O)C(C)C)C[C@@H]3O[C@H]1C[C@H](N)[C@H](O)[C@H](C)O1` (X1-LRRYVHLSYAT-NH2), the Drug uptake entry in series [1], in series [2] and in series [5] was “Active” throughout. In addition, the IC50 in series [3] was 24.8 µM. In addition, the Retention_time in series [4] is given as 28.9 min. Also, the Stability result in series [6] and in series [8] was “Stable” throughout. Besides, in series [7], the solubility result is listed as “Soluble”.

A word on the IC50: it is the midpoint of a concentration-inhibition curve.
